Rtt109 HAT inh = inhibitors of C. albicans Rtt109/Vps75 HAT, primary screen, biochemical, ThioGlo CoA-SH fluorescence, plate reader; purified Rtt109/Vps75, 4 h; Histone acetyltransferase RTT109 (Candida albicans (strain SC5314 / ATCC MYA-2876)), …; 0.16% of 330,000 active; inhibition, % at 34.9 µM; AID 540336, 2011;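 active = inhibition of at least 50% in every replicate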
CSN inh = inhibitors of CSN-mediated cullin deneddylation, primary screen, biochemical, fluorescence polarization, uHTS | COP9 signalosome complex subunit 5 (Homo sapiens), Q92905 | Purified CSN, SCF-Nedd8-OG deneddylation | inhibition, % at 12.5 µM | 0.38% of 360,000 active;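 active = pattern-corrected inhibition above about 35%, with an unprinted fluorescence ratio check between 0.5 and 1.5, limit read from the data, passing the limit was not always enough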
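Schedule: reaction 90 min, room temperature / Assay system: HEK293T-derived human Csn5 enzyme / Input: Csn5 at 0.24 nM final / Measure: inhibition of Csn5 cleavage, % / Control set: substrate-only high control, full reaction low control / Technique: fluorescence polarization of the substrate / Buffer or medium: Tris/NaCl/DTT buffer, pH 7.5 / Reagent: SCFSkp2-Nedd8OG substrate at 10 nM final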
HNF4A DNA FP = change in binding of human HNF4A to DNA, primary screen, biochemical, fluorescence polarization, FITC-DNA. Hepatocyte nuclear factor 4-alpha (Homo sapiens), P41235. 1 h. activity change, % at 10 µM. 0.3% of 360,000 active; in the data active = activity change above about 30%, passing the limit was not always enough
Target sequence (P41235 whole entry, looked up): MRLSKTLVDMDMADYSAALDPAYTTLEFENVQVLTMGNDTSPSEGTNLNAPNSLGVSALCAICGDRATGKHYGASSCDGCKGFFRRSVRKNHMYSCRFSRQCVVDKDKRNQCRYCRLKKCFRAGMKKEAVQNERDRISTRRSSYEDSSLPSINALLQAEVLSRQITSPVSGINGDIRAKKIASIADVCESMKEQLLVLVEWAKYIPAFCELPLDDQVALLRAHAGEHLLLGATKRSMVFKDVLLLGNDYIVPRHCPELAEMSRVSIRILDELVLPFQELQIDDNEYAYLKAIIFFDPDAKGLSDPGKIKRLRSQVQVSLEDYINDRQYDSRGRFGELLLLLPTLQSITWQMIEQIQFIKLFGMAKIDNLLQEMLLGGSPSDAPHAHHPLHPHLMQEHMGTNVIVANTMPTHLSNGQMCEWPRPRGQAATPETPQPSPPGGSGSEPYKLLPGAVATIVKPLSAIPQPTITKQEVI
TPT1 inhibitor = Candida albicans TPT1 enzyme inhibitors, primary screen, biochemical, fluorescence polarization; inhibition, % at 5 µM; 0.81% of 300,000 active; recombinant caTPT1, FP RNA substrate dephosphorylation; tRNA 2'-phosphotransferase TPT1 (Candida albicans SC5314); AID 1962, 2009;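 active = inhibition above the mean of all tested compounds plus 3 SD, set per screening campaign, cut at about 24% in these data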
CSN5 deneddyl = Csn5 deneddylation inhibitors, confirmation, biochemical, fluorescence polarization, single concentration, SCF-Nedd8OG substrate; shares compounds with CSN inh; 62% of 540 active; inhibition, % at 16.6 µM; Csn5 deneddylation of SCF-Nedd8OG, 90 min; in the data active = inhibition above about 50%
MMP2 cntr CSN = MMP-2 protease inhibition counter-screen, confirmation, counter-screen for CSN deneddylation inhibitor project, biochemical, fluorescence, single concentration. shares compounds with CSN inh. recombinant MMP-2, FRET substrate fluorescence, 60 min. inhibition, % at 16.6 µM. 33% of 540 active. AID 720655, 2013;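 active = corrected plate-normalized z-score of 5 or more, or -5 or less, or inhibition of 15% or more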
Thrombin cntr = counter-screen for CSN deneddylation inhibitors: bovine thrombin inhibition; 49% of 540 active; shares compounds with CSN inh; inhibition, % at 16.6 µM; bovine thrombin cleavage of Ub4-pepOG, fluorescence polarization;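 active = inhibition at or above a set limit, with a fluorescence interference ratio between 0.5 and a set maximum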
HNF4a DNA conf = change in HNF4A binding to DNA, retest, confirmation, biochemical, fluorescence polarization, FITC-DNA; 1 h; AID 1224897, 2016; shares compounds with HNF4A DNA FP; 99% of 210 active; activity change, % at 12.5 µM; call rule not given here
Numbers stand for hits; n = inactive; u = inconclusive; x = no result given; + = active, no number; ! = a repeat was not active. The list is not random: actives were taken first. Their share in the collection is about 1.2%.

SMILES	Rtt109 HAT inh	CSN inh	HNF4A DNA FP	TPT1 inhibitor	CSN5 deneddyl	MMP2 cntr CSN	Thrombin cntr	others
CN(C)c1ccc(C=NN2C(=O)CSC2=S)c(Cl)c1	x	60.0	86.9	x	x	x	x	HNF4a DNA conf=88.4
O=c1/c(=C\c2cccn2-c2ccccc2)sc2nc3ccccc3n12	n	n	n	x	x	x	x
O=C1C2C(C(=O)N1Cc1ccco1)C1C=CC2C12CC2 (centres undefined)	n	n	n	n	x	x	x
CCOC(=O)c1ccc2c(c1)n(CC)c(/C=C/Nc1ccccc1)[n+]2CC	x	n	n	n	x	x	x
Cc1sc2nc3c4ccccc4c(NCc4ccco4)nn3c(=O)c2c1C	n	64	n	n	102	n	n
Cc1ccc[n+](-c2nc3ccccc3nc2C(=C=[N-])C#N)c1	n	62.7!	59.7	n	x	x	x	HNF4a DNA conf=42.1
Cc1ccc(NC(=O)CN2C(=O)S/C(=C/c3ccc(-c4cc(C(=O)O)ccc4C)o3)C2=O)cc1C	n	64	n	n	76	18	n
COc1cc(/C=C/c2nc3ccccc3c(=O)[nH]2)ccc1O	x	n	n	x	x	x	x
Cc1ccc(S(=O)(=O)N(C)C[C@H]2OCCCC[C@H](C)Oc3ccc(NC(=O)Nc4cccc5ccccc45)cc3C(=O)N([C@@H](C)CO)C[C@H]2C)cc1	x	n	n	x	x	x	x
O=C(O)CCCN1C(=O)/C(=C\c2ccco2)SC1=S	n	42	n	x	94	30	n
C(=Nc1ccc(N2CCOCC2)cc1)c1c[nH]c2ccccc12	n	n	n	n	x	x	x
CCN1/C(=C/C(C)=C/c2sc3ccccc3[n+]2CC)Sc2ccccc21	134	77	197	n	n	50!	113
CCCCCc1nc2sc3c(c2c(=O)n1NC(=O)c1ccc([N+](=O)[O-])cc1)CC(C)(C)OC3	x	n	n	n	x	x	x
S=c1[nH]nc(-c2cc(-c3ccccc3)n[nH]2)n1/N=C/c1ccc(Br)s1	n	36	n	n	82	21	n
N#C/C(=C\c1ccc([N+](=O)[O-])cc1)c1ccccn1	n	n	n	n	x	x	x
O=C(CCCN1C(=O)/C(=C/c2ccco2)SC1=S)Nc1ccccc1C(=O)O	n	39	n	n	83	25	32
COc1cc(NCCCCCCN)c2ncccc2c1OC	n	86	n	x	x	n	n
COc1cccc(-c2cc(NC=O)c3ncc(-c4ccc(C(C)=O)cc4)n3c2)c1	x	n	n	x	x	x	x
CCN(C(=O)COC(=O)/C(C#N)=C/c1ccc(N(C)C)cc1)C1CCS(=O)(=O)C1 (centres undefined)	n	n	46.3	x	x	x	x	HNF4a DNA conf=71.3
O=C(O)CSc1cc(C(=O)c2ccccc2O)cn2c(=O)c3c4c(sc3nc12)CCCC4	n	43	n	x	n	42	n
COCCNC(=O)C1(C)CCN(C(=O)COc2ccc(Cl)cc2Cl)C1 (centres undefined)	x	n	n	x	x	x	x
Nc1cccc2c1C(=O)N(C(=O)/C=C/c1cccc(Br)c1)C2=O	n	40.6	n	x	68.0	n	46.4
O=C1C(=O)c2c(ccc3ccccc23)-c2ccccc21	n	40.1	n	x	83.8	n	n
CCC/C(C#Cc1cc(OC)cc(OC)c1)=C1/c2ccccc2C(=O)N1c1ccccc1	n	n	n	x	x	x	x
O=C(CCN1C(=O)/C(=C/c2ccco2)SC1=S)Nc1ccc(C(=O)O)c(O)c1	n	52	n	n	73	n	n
SMILES	Rtt109 HAT inh	CSN inh	HNF4A DNA FP	TPT1 inhibitor	CSN5 deneddyl	MMP2 cntr CSN	Thrombin cntr	others
Nc1c(C(=O)Nc2ccccc2F)sc2nc(-c3cccnc3)ccc12	n	n	n	n	x	x	x
Cc1ccc(NC2C(=O)NC(=O)NC2=O)cc1	n	n	n	x	x	x	x
CC(C)(c1ccccc1)c1ccc(OCC(O)CNC2CCN(Cc3ccccc3)CC2)cc1 (centres undefined)	u	n	n	n	x	x	x
CCN(CC)c1ccc(C=Nc2ccc(N(C)C)cc2)c(O)c1	n	42	n	n	128	n	37
COc1ccc(S(=O)(=O)N2CCOC2CNC(=O)C(=O)NCCN2CCOCC2)cc1 (centres undefined)	n	n	n	n	x	x	x
Cc1ccc(S(=O)(=O)/N=C2/NC(=O)/C(=C/c3cc([N+](=O)[O-])ccc3O)S2)cc1	n	55	n	64	53	-44	31
CCOc1cc(/C=C2\SC(=S)N(NS(=O)(=O)c3ccccc3)C2=O)ccc1O	n	n	n	n	x	x	x
CC(C)=CCCC(C)c1cc(C(=O)NCCc2ccc(O)cc2)c(N)s1 (centres undefined)	x	n	51.9	x	x	x	x	HNF4a DNA conf=39.3
O=c1[nH]c(Nc2ccc(F)cc2)cc2ccccc12	n	35	n	n	73	n	n
C=CCC[C@@H](Cc1ccc(F)cc1)C(=O)OC[C@@H](NC(=O)[C@@H](CC=C)CC(=O)N[C@H](CO)Cc1ccccc1)C(C)(C)C	n	n	n	x	x	x	x
CN(C)c1ccc(/C=C(\C#N)C(=O)OCC(=O)N(C)C2CCS(=O)(=O)C2)cc1 (centres undefined)	n	n	41.7	x	x	x	x	HNF4a DNA conf=75.2
Cc1ccc(/C=C2/Sc3ccc(C(=O)NCc4ccccn4)cc3NC2=O)cc1	n	61.1	72.0	n	x	x	x	HNF4a DNA conf=57.6
Cc1cn([C@H]2C[C@H](O)[C@@H](/C=C/C(=O)NCCN3CCOCC3)O2)c(=O)[nH]c1=O	x	n	n	x	x	x	x
COc1cc(-c2nnc(SCc3cc(=O)oc4cc(O)c(O)cc34)o2)cc(OC)c1OC	n	47.3	n	n	x	31.6	33.7
CC(=O)N/C(=C\c1ccccc1)C(=O)OCC(=O)N(C)C1CCS(=O)(=O)C1 (centres undefined)	n	n	n	x	x	x	x
CC(=O)NN1C(=O)/C(=C\c2ccc(C)cc2)SC1=S	n	n	n	n	x	x	x
CCC/C(C#Cc1ccc(N(C)C)cc1)=C1/c2ccccc2C(=O)N1c1ccccc1	n	53.5	n	x	+	-59.2	n
CC(=O)Nc1ccc(S(=O)(=O)Nc2nc3ccccc3nc2Nc2cccc(O)c2)cc1	n	n	n	n	x	x	x
COc1ccccc1NC(=O)c1ccc(N)cc1	n	n	n	n	x	x	x
Cc1ccc(CNc2ccc(O)cc2)cc1	n	38	n	x	87	n	n
CC(C)Cn1c(N)c(C(=O)COC(=O)Cc2cccc(C(F)(F)F)c2)c(=O)n(C)c1=O	n	n	n	n	x	x	x
O=C(NCc1cc(C(F)(F)F)ccc1Cl)c1cccc2c1C(=O)c1ccc(N3CCOCC3)cc1S2(=O)=O	n	n	n	x	x	x	x

Source: PubChem BioAssay (several laboratories)
